Measurements reported in PubChem BioAssay.
Records with an inconclusive call do not appear.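 How the source made its calls, unless noted: active means cell viability at or below a set limit in both duplicate runs, the limit being the all-compound median minus 4 SD (cut at about 23% in these data, passing the limit was not always enough); inconclusive means no clear call, values can overlap the other calls; inactive means the rest.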

Tests used:
[1] = S. cerevisiae growth inhibition in permissive medium (OD615), pilot counter-assay for S. cerevisiae lifespan shortening project, permissive growth control (AID 705;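 active means growth inhibition above 25% in both replicates, a cutoff set 3 SD above the mean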); settings: OD615, 24 h, at 10 µM, hits give high values
In short: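 Test system: Saccharomyces cerevisiae strain carrying genetically modified DeaD replicative-lifespan system; buffer or medium: SC raffinose/galactose permissive medium; dosing: one dose 10 µM, DMSO 0.25% final; times: 24 h exposure, 30 °C; measured by: OD at 615 nm; read-out basis: growth inhibition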

[2] = S. cerevisiae growth inhibition in restrictive medium, OD615, pilot screen, restrictive growth control, yeast lifespan reduction project (AID 706;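 active means growth inhibition above a set limit, 3 SD over mean compound inhibition, in both replicates, cut at about 43% in these data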;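 further: modified DeaD lifespan yeast strain shifted to restrictive glucose medium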); settings: OD615, 48 h, at 10 µM, hits give high values
In short: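 material = engineered S. cerevisiae DeaD strain | buffer or medium = glucose-based CSMM-D restrictive medium | dosing = one concentration, 10 µM final, 0.25% DMSO | schedule = 4 h pre-growth plus 48 h compound exposure, 30 °C | detection = OD615 absorbance reading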

[3] = doxorubicin toxicity protection in MRP-1 cells – H69AR cells, CellTiter-Glo, duplicate, MRP-1 activator project, pilot screen (AID 807;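 active means viability increase at or above a cutoff of the median across tested compounds plus 3 SD, cut at about 8.5% in these data, passing the limit was not always enough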;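 further: compound pretreatment 18-22 h then 72 h combined with doxorubicin; 0% = doxorubicin alone and 100% = vehicle without doxorubicin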); settings: H69AR viability with doxorubicin, CellTiter-Glo luminescence; at 10 µM; hits give high values
[4] = viability of HCT116 without oncogenic beta-catenin – human colon tumor cells, pilot screen (AID 823); settings: HCT116 beta-catenin knockout viability, CellTiter-Glo, 60 h; at 10 µM; hits give low values;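 further: 0% = wells killed by 20 µM Hyamine and 100% = untreated DMSO cell wells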
[5] = viability of PTEN-null HCT116 cells – cell-based, HCT116 clonal line, CellTiter-Glo, pilot screen (AID 824;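 active means viability at or below 27.92% in each of two runs, the all-compound median minus 4 SD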;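 further: 0% = 20 µM Hyamine control and 100% = vehicle cell control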); settings: HCT116 PTEN-deleted viability, 60 h, at 10 µM, hits give low values
[6] = RAM pathway blockade in budding yeast – dse1pr::URA3 reporter, 5-FOA selection, pilot screen (AID 869;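 active means inhibition over a set limit, the all-compound mean plus 3 SD, in both replicate runs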;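 further: 0% = DMSO wells with no growth and 100% = 10 µM 1-NA-PP1 with full growth; RAM network block rescues cells from 5-FOA so hits raise OD615 growth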); settings: S. cerevisiae dse1pr::URA3 5-FOA growth, OD615, 2 d; at 10 µM; hits give high values; strain carries analog-sensitive mutant Cbk1 kinase
[7] = RAM signaling pathway blockade in yeast – S. cerevisiae, Pdr1DBD-CYC8 efflux-inhibited sensitized strain, primary screen (AID 1298;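 active means RAM network inhibition above 8.4% in each of two replicates, 3 SD over the compound average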;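 further: 0% = DMSO untreated cells without growth and 100% = 10 µM 1-NA-PP1 full growth; higher means more yeast growth rescued from 5-FOA killing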); settings: S. cerevisiae cbk1-as DSE1-URA3 strain, 5-FOA growth OD615, 2 d; at 50 µM; hits give high values

COc1ccc(N2CCN(CCCNS(=O)(=O)c3ccc4c(c3)oc(=O)n4C)CC2)cc1
inactive: growth inhibition [1] -8.8% | growth inhibition [2] 2.4% | viability increase [3] 0.06% | viability [4] 94.3% | viability [5] 97.4% | inhibition [6] 1.25% | RAM network inhibition [7] 6.05%

O=c1c2ccccc2nc(SCc2nnc(-c3ccccc3)o2)n1-c1ccccc1
inactive: growth inhibition [1] -13.1% | growth inhibition [2] -8.7% | viability increase [3] -3.18% | viability [4] 75.4% | viability [5] 84.6% | inhibition [6] 1.96% | RAM network inhibition [7] 5.69%

Nc1nc(SCC(=O)NCCCO)nc2sc3c(c12)CCC3
inactive: growth inhibition [1] -8.84% | growth inhibition [2] -4.31% | viability increase [3] -1.44% | viability [4] 96.1% | viability [5] 94% | inhibition [6] 1.44% | RAM network inhibition [7] 0.31%

CCOC(=O)C1CCCN(C(=O)c2cn(C)c3ccc(S(=O)(=O)N(C)C)cc3c2=O)C1 (centres undefined)
inactive: growth inhibition [1] -5.1% | growth inhibition [2] -1.87% | viability increase [3] 0.59% | viability [4] 97.8% | viability [5] 105% | inhibition [6] 0.48% | RAM network inhibition [7] 6.85%

CCOC(=O)c1csc(NC(=O)c2ccccc2)n1
inactive: growth inhibition [1] -6.33% | growth inhibition [2] 0.485% | viability increase [3] 4.7% | viability [4] 101% | viability [5] 99.7% | inhibition [6] 0.115% | RAM network inhibition [7] -2.57%

CCOc1cc(C(=O)NC(C)COC)cc(OCC)c1OCC (centres undefined)
inactive: growth inhibition [1] -4.84% | growth inhibition [2] -8.48% | viability increase [3] -2.05% | viability [4] 104% | viability [5] 104% | inhibition [6] 0.785% | RAM network inhibition [7] 0.53%

Cc1cc(-c2ccco2)n(CC(=O)NCc2ccco2)n1
inactive: growth inhibition [1] -3.72% | growth inhibition [2] -9.28% | viability increase [3] -2.82% | viability [4] 100% | viability [5] 100% | inhibition [6] 0.355% | RAM network inhibition [7] 2.47%

Cc1ccc(S(=O)(=O)/N=C/c2ccco2)cc1
inactive: growth inhibition [1] -11.7% | growth inhibition [2] -12.3% | viability increase [3] -1.73% | viability [4] 105% | viability [5] 100% | inhibition [6] 0.625% | RAM network inhibition [7] 6.25%

CCCCC(=O)Nc1ccc2c(c1)C(=O)NC2=O
inactive: growth inhibition [1] -2.94% | growth inhibition [2] -3.99% | viability increase [3] 0.07% | viability [4] 101% | viability [5] 94.5% | inhibition [6] 2.62% | RAM network inhibition [7] 2.45%

Cc1ccc(C)c(N2CCN(C(=O)c3cc4ccccc4oc3=O)CC2)c1
inactive: growth inhibition [1] -11.6% | growth inhibition [2] -15.9% | viability increase [3] 1.72% | viability [4] 100% | viability [5] 95.5% | inhibition [6] 1.18% | RAM network inhibition [7] 3.38%

CCOC(=O)CSC1=C(C#N)C(c2ccc(Cl)cc2)CC(=O)N1 (centres undefined)
inactive: growth inhibition [1] -15.6% | growth inhibition [2] -15.6% | viability increase [3] 0.52% | viability [4] 87.8% | viability [5] 82.5% | inhibition [6] 0.69% | RAM network inhibition [7] 0.53%

CC(C)CNS(=O)(=O)c1ccc(S(=O)(=O)N2CCN(CCC#N)CC2)cc1
inactive: growth inhibition [1] -11.7% | growth inhibition [2] -4.15% | viability increase [3] -0.2% | viability [4] 99.6% | viability [5] 103% | inhibition [6] 0.85% | RAM network inhibition [7] -0.19%

COc1ccccc1NC(=O)CSc1nnc(C)o1
inactive: growth inhibition [1] -7.09% | growth inhibition [2] -9.04% | viability increase [3] -1.19% | viability [4] 101% | viability [5] 102% | inhibition [6] 2.02% | RAM network inhibition [7] 2.69%

CCCCC(=O)Nc1nc2c(OC)ccc(OC)c2s1
inactive: growth inhibition [1] -5.01% | growth inhibition [2] 1.46% | viability increase [3] -2.98% | viability [4] 97.5% | viability [5] 98.3% | inhibition [6] 0.87% | RAM network inhibition [7] 3.86%

COc1ccc(NC2c3ccccc3C(=O)N2c2cccnc2)cc1Cl (centres undefined)
inactive: growth inhibition [1] 4.54% | growth inhibition [2] 2.02% | viability increase [3] -2.35% | viability [4] 89.5% | viability [5] 80.4% | inhibition [6] 2.27% | RAM network inhibition [7] 0.67%

O=C(Cn1nc(Cc2cccnc2)c2ccccc2c1=O)NCc1ccc2c(c1)OCO2
inactive: growth inhibition [1] 1.71% | growth inhibition [2] 5.04% | viability increase [3] -1.57% | viability [4] 97% | viability [5] 94.7% | inhibition [6] 0.55% | RAM network inhibition [7] -0.05%

COc1ccc(CN2CCCCC2c2cccnc2)c(OC)c1C (centres undefined)
inactive: growth inhibition [1] -1.37% | growth inhibition [2] 0.92% | viability increase [3] -2.86% | viability [4] 92.1% | viability [5] 99% | inhibition [6] 1.25% | RAM network inhibition [7] 1.37%
